Columns and labels:
[1] = Study 2 Part 2: repeat ascending dose; assay type: in vivo, human; details: human, plasma, inhaled, 2400 µg, MDDPI, Day 14, n=8
Summary of the method: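 Blood was collected in lithium heparin, chilled on ice, and centrifuged at 2,000 ×g for 15 min at ~4°C. Plasma was stabilised with 1 M citric acid (100 µL per 1 mL plasma) and stored at ≤−65°C. After solid-phase extraction, samples were assayed by validated LC-MS/MS with heated electrospray and a deuterated internal standard (LLOQ 10 pg/mL). PK parameters were derived non-compartmentally.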

[2] = Study 1 Part 1: adverse events after single doses via SDDPI; assay type: in vivo, human
Summary of the method: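 Study 1 Part 1 used a crossover design in healthy men aged 18–55. Single inhaled doses of test compound (20–2,000 µg) or matching placebo were given via a capsule-based single-dose dry-powder inhaler. Investigators recorded each AE and its relation to study medication. Counts are number (%) of the safety population, defined as randomized subjects receiving at least one dose.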

[3] = Study 2 Part 1: adverse events after single doses via MDDPI; assay type: in vivo, human
Summary of the method: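 Study 2 Part 1 was a three-period single ascending dose design in healthy men and women, with four randomized treatment sequences. At each visit, test compound (2,400, 4,000, 4,800 µg) or placebo was inhaled via a reservoir multi-dose dry-powder inhaler, with the dose rising each visit. AEs and investigator-judged relation to study drug were recorded, reported as number (%) of the safety population.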

[4] = in humans; cited from earlier work
[5] = test system: human bronchial epithelial cells; details: alone and in combination with low-dose corticosteroids; cited from earlier work
[6] = human liver; cited from earlier work
[7] = cited from earlier work

With `CS(=O)(=O)Nc1ccc(C(=O)O[C@@H](Cc2c(Cl)c[n+]([O-])cc2Cl)c2ccc(OC(F)F)c(OCC3CC3)c2)cc1OCC1CC1` [CHF6001] the AUC(0-t) ([1]; AUC0–12 h, 2,400 µg BID, geometric mean (% CV)) was 61.9 ng·h/mL, the Tmax ([1]; tmax, 2,400 µg BID, median (range)) was 2.3 h and the “AE considered related to study medication” value (“AE considered related” for short) ([2]; single dose 20 µg, N=8) was 0 Number (%) of subjects. For the same compound, the “AE leading to death” value ([2]; single dose 20 µg, N=8) was 0 Number (%) of subjects, the “AE leading to withdrawal” value ([2]; single dose 20 µg, N=8) was 0 Number (%) of subjects and the “At least one AE” value ([2]; single dose 20 µg, N=8) was 1 (12.5) Number (%) of subjects. For the same compound, the “At least one SAE” value ([2]; single dose 20 µg, N=8) was 0 Number (%) of subjects, the “Severe AE” value ([2]; single dose 20 µg, N=8) was 0 Number (%) of subjects and the “AE considered related” value ([2]; single dose 100 µg, N=8) was 0 Number (%) of subjects. For the same compound, the “AE leading to death” value ([2]; single dose 100 µg, N=8) was 0 Number (%) of subjects, the “AE leading to withdrawal” value ([2]; single dose 100 µg, N=8) was 0 Number (%) of subjects and the “At least one AE” value ([2]; single dose 100 µg, N=8) was 0 Number (%) of subjects. The “At least one SAE” value ([2]; single dose 100 µg, N=8) was 0 Number (%) of subjects, the “Severe AE” value ([2]; single dose 100 µg, N=8) was 0 Number (%) of subjects and the “AE considered related” value ([2]; single dose 200 µg, N=8) was 0 Number (%) of subjects. The “AE leading to death” value ([2]; single dose 200 µg, N=8) was 0 Number (%) of subjects, the “AE leading to withdrawal” value ([2]; single dose 200 µg, N=8) was 1 (12.5) Number (%) of subjects and the “At least one AE” value ([2]; single dose 200 µg, N=8) was 3 (37.5) Number (%) of subjects. The “At least one SAE” value ([2]; single dose 200 µg, N=8) was 0 Number (%) of subjects, the “Severe AE” value ([2]; single dose 200 µg, N=8) was 0 Number (%) of subjects and the “AE considered related” value ([2]; single dose 400 µg, N=7) was 0 Number (%) of subjects. The “AE leading to death” value ([2]; single dose 400 µg, N=7) was 0 Number (%) of subjects, the “AE leading to withdrawal” value ([2]; single dose 400 µg, N=7) was 0 Number (%) of subjects and the “At least one AE” value ([2]; single dose 400 µg, N=7) was 2 (28.6) Number (%) of subjects. For the same compound, the “At least one SAE” value ([2]; single dose 400 µg, N=7) was 0 Number (%) of subjects, the “Severe AE” value ([2]; single dose 400 µg, N=7) was 0 Number (%) of subjects and the “AE considered related” value ([2]; single dose 800 µg, N=7) was 0 Number (%) of subjects. For the same compound, the “AE leading to death” value ([2]; single dose 800 µg, N=7) was 0 Number (%) of subjects, the “AE leading to withdrawal” value ([2]; single dose 800 µg, N=7) was 0 Number (%) of subjects and the “At least one AE” value ([2]; single dose 800 µg, N=7) was 3 (42.9) Number (%) of subjects. For the same compound, the “At least one SAE” value ([2]; single dose 800 µg, N=7) was 0 Number (%) of subjects, the “Severe AE” value ([2]; single dose 800 µg, N=7) was 0 Number (%) of subjects and the “AE considered related” value ([2]; single dose 1,600 µg, N=7) was 0 Number (%) of subjects. The “AE leading to death” value ([2]; single dose 1,600 µg, N=7) was 0 Number (%) of subjects, the “AE leading to withdrawal” value ([2]; single dose 1,600 µg, N=7) was 0 Number (%) of subjects and the “At least one AE” value ([2]; single dose 1,600 µg, N=7) was 2 (28.6) Number (%) of subjects. The “At least one SAE” value ([2]; single dose 1,600 µg, N=7) was 0 Number (%) of subjects, the “Severe AE” value ([2]; single dose 1,600 µg, N=7) was 0 Number (%) of subjects and the “AE considered related” value ([2]; single dose 2,000 µg, N=6) was 0 Number (%) of subjects. For the same compound, the “AE leading to death” value ([2]; single dose 2,000 µg, N=6) was 0 Number (%) of subjects, the “AE leading to withdrawal” value ([2]; single dose 2,000 µg, N=6) was 0 Number (%) of subjects and the “At least one AE” value ([2]; single dose 2,000 µg, N=6) was 0 Number (%) of subjects. The “At least one SAE” value ([2]; single dose 2,000 µg, N=6) was 0 Number (%) of subjects, the “Severe AE” value ([2]; single dose 2,000 µg, N=6) was 0 Number (%) of subjects and the “AE considered related” value ([3]; single dose 2,400 µg, N=9) was 1 (11.1) Number (%) of subjects. The “AE leading to death” value ([3]; single dose 2,400 µg, N=9) was 0 Number (%) of subjects, the “AE leading to withdrawal” value ([3]; single dose 2,400 µg, N=9) was 1 (11.1) Number (%) of subjects and the “At least one AE” value ([3]; single dose 2,400 µg, N=9) was 3 (33.3) Number (%) of subjects. For the same compound, the “At least one SAE” value ([3]; single dose 2,400 µg, N=9) was 0 Number (%) of subjects, the “Severe AE” value ([3]; single dose 2,400 µg, N=9) was 1 (11.1) Number (%) of subjects and the “AE considered related” value ([3]; single dose 4,000 µg, N=8) was 1 (12.5) Number (%) of subjects. For the same compound, the “AE leading to death” value ([3]; single dose 4,000 µg, N=8) was 0 Number (%) of subjects, the “AE leading to withdrawal” value ([3]; single dose 4,000 µg, N=8) was 0 Number (%) of subjects and the “At least one AE” value ([3]; single dose 4,000 µg, N=8) was 1 (12.5) Number (%) of subjects. The “At least one SAE” value ([3]; single dose 4,000 µg, N=8) was 0 Number (%) of subjects, the “Severe AE” value ([3]; single dose 4,000 µg, N=8) was 0 Number (%) of subjects and the “AE considered related” value ([3]; single dose 4,800 µg, N=8) was 0 Number (%) of subjects. The “AE leading to death” value ([3]; single dose 4,800 µg, N=8) was 0 Number (%) of subjects, the “AE leading to withdrawal” value ([3]; single dose 4,800 µg, N=8) was 0 Number (%) of subjects and the “At least one AE” value ([3]; single dose 4,800 µg, N=8) was 1 (12.5) Number (%) of subjects. For the same compound, the “At least one SAE” value ([3]; single dose 4,800 µg, N=8) was 0 Number (%) of subjects, the “Severe AE” value ([3]; single dose 4,800 µg, N=8) was 0 Number (%) of subjects and the plasma protein bound [4] was > 99%. For the same compound, the “cytokine levels after rhinovirus challenge” value [5] was “reduced the levels of a range of cytokines in a concentration-dependent manner”, the metabolic stability [6] was “metabolically stable” and the systemic bioavailability ([7]; after intratracheal administration) was “low systemic bioavailability”. The bioavailability ([7]; after oral administration) was “very low bioavailability” and the elimination ([7]; following intravenous administration, predominantly via the fecal route) was “rapidly eliminated”.
